Test results: ChEMBL document CHEMBL4387704, “Design, synthesis and biological evaluation of novel isoindolinone derivatives as potent histone deacetylase inhibitors” (Eur J Med Chem, 2019)
Active and inactive are the calls of the source. The rule behind the calls is not given here.

Legend:
[1] = target: Histone deacetylase 8 (Homo sapiens, UniProt Q9BY41); test: Inhibition of HDAC8 (unknown origin) using Fluor de Lys substrate by fluorescence assay relative to control
Summary of the method: (§1)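 Recombinant HDAC isoform assays run by a contract lab. Compounds in DMSO, 10-dose IC50 mode, 3-fold serial dilution from 50 μM. Duplicate runs; IC50 from curve fitting.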

[2] = target: Histone deacetylase 4 (Homo sapiens) (UniProt P56524); test: Inhibition of HDAC4 (unknown origin) using Fluor de Lys substrate by fluorescence assay relative to control; summary of the method: as §1
[3] = target: Histone deacetylase 7 (Homo sapiens) (UniProt Q8WUI4); test: Inhibition of HDAC7 (unknown origin) using Fluor de Lys substrate by fluorescence assay relative to control; summary of the method: as §1
[4] = target: Protein deacetylase HDAC6 (Homo sapiens) (UniProt Q9UBN7); test: Inhibition of HDAC6 (unknown origin) using Fluor de Lys substrate by fluorescence assay relative to control; summary of the method: as §1
[5] = system: MCF7; test: Antiproliferative activity against human MCF7 assessed as reduction in cell viability measured after 72 hrs using alamar blue based fluorescence method; format: functional; conditions: MCF7, 72 h
Summary of the method: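 HCT116 and MCF-7 grown in McCoy's 5A with 10% FBS and penicillin/streptomycin at 37 °C, 5% CO2. Cells plated in 96-well format and exposed to drug for 72 h. Alamar blue (1 mM solution) added, incubated 5–6 h, fluorescence read at 530/590 nm.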

[6] = system: HL-60; test: Potency index, ratio of IC50 of chidamide to IC50 of test compound against human HL60 cells; format: functional
[7] = system: HL-60(TB); test: Growth inhibition of human HL-60(TB) cells assessed as cell growth inhibition at 10 uM incubated for 48 hrs by sulforhodamine B assay; format: functional; conditions: HL-60, 48 h, read-out: GI
[8] = system: MOLT-4; test: Growth inhibition of human MOLT4 cells assessed as cell growth inhibition at 10 uM incubated for 48 hrs by sulforhodamine B assay; format: functional; conditions: MOLT-4, 48 h, read-out: GI
[9] = system: RPMI-8226; test: Growth inhibition of human RPMI8226 cells assessed as cell growth inhibition at 10 uM incubated for 48 hrs by sulforhodamine B assay; format: functional; conditions: RPMI-8226, 48 h, read-out: GI
[10] = system: SR; test: Growth inhibition of human SR cells assessed as cell growth inhibition at 10 uM incubated for 48 hrs by sulforhodamine B assay; format: functional; conditions: read-out: GI
[11] = system: A549; test: Growth inhibition of human A549 cells assessed as cell growth inhibition at 10 uM incubated for 48 hrs by sulforhodamine B assay; format: functional; conditions: A549, 48 h, read-out: GI
[12] = system: NCI-H23; test: Growth inhibition of human NCI-H23 cells assessed as cell growth inhibition at 10 uM incubated for 48 hrs by sulforhodamine B assay; format: functional; conditions: NCI-H23, 48 h, read-out: GI
[13] = system: NCI-H460; test: Growth inhibition of human NCI-H460 assessed as cell growth inhibition at 10 uM incubated for 48 hrs by sulforhodamine B assay; format: functional; conditions: NCI-H460, 48 h, read-out: GI
[14] = system: NCI-H522; test: Growth inhibition of human NCI-H522 cells assessed as cell growth inhibition at 10 uM incubated for 48 hrs by sulforhodamine B assay; format: functional; conditions: NCI-H522, 48 h, read-out: GI
[15] = system: COLO 205; test: Growth inhibition of human COLO205 cells assessed as cell growth inhibition at 10 uM incubated for 48 hrs by sulforhodamine B assay; format: functional; conditions: COLO 205, 48 h, read-out: GI
[16] = system: HCC 2998; test: Growth inhibition of human HCC2998 cells assessed as cell growth inhibition at 10 uM incubated for 48 hrs by sulforhodamine B assay; format: functional; conditions: HCC 2998, 48 h, read-out: GI
[17] = system: KM12; test: Growth inhibition of human KM12 cells assessed as cell growth inhibition at 10 uM incubated for 48 hrs by sulforhodamine B assay; format: functional; conditions: KM12, 48 h, read-out: GI
[18] = system: SW-620; test: Growth inhibition of human SW620 cells assessed as cell growth inhibition at 10 uM incubated for 48 hrs by sulforhodamine B assay; format: functional; conditions: SW-620, 48 h, read-out: GI
[19] = system: PC-3; test: Growth inhibition of human PC3 cells assessed as cell growth inhibition at 10 uM incubated for 48 hrs by sulforhodamine B assay; format: functional; conditions: PC-3, 48 h, read-out: GI
[20] = system: A498; test: Growth inhibition of human A498 cells assessed as cell growth inhibition at 10 uM incubated for 48 hrs by sulforhodamine B assay; format: functional; conditions: A498, 48 h, read-out: GI
[21] = system: 786-0; test: Growth inhibition of human 786-0 cells assessed as cell growth inhibition at 10 uM incubated for 48 hrs by sulforhodamine B assay; format: functional; conditions: 786-0, 48 h, read-out: GI
[22] = system: SF-295; test: Growth inhibition of human SF295 cells assessed as cell growth inhibition at 10 uM incubated for 48 hrs by sulforhodamine B assay; format: functional; conditions: SF-295, 48 h, read-out: GI
[23] = system: SF-539; test: Growth inhibition of human SF539 cells assessed as cell growth inhibition at 10 uM incubated for 48 hrs by sulforhodamine B assay; format: functional; conditions: SF-539, 48 h, read-out: GI
[24] = system: LOX IMVI; test: Growth inhibition of human LOXIMVI cells assessed as cell growth inhibition at 10 uM incubated for 48 hrs by sulforhodamine B assay; format: functional; conditions: read-out: GI
[25] = system: M14; test: Growth inhibition of human M14 cells assessed as cell growth inhibition at 10 uM incubated for 48 hrs by sulforhodamine B assay; format: functional; conditions: M14, 48 h, read-out: GI
[26] = system: MDA-MB-435; test: Growth inhibition of human MDA-MB-435 cells assessed as cell growth inhibition at 10 uM incubated for 48 hrs by sulforhodamine B assay; format: functional; conditions: MDA-MB-435, 48 h, read-out: GI
[27] = system: MDA-MB-468; test: Growth inhibition of human MDA-MB-468 cells assessed as cell growth inhibition at 10 uM incubated for 48 hrs by sulforhodamine B assay; format: functional; conditions: MDA-MB-468, 48 h, read-out: GI
[28] = Metabolic stability in dog liver microsomes assessed as internal clearance at 1 uM preincubated for 10 mins followed by NADPH addition measured upto 60 mins by LC-MS/MS analysis; format: ADME, Canis lupus familiaris, Microsome; conditions: read-out: CLH
Summary of the method: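 Liver microsomes from male SD rat, dog or human at 0.5 mg/mL in 100 mM potassium phosphate pH 7.4 with 1 μM compound. Prewarmed 37 °C 10 min, started with 1 mM NADPH. Stopped at 0, 5, 10, 20, 40, 60 min with cold methanol containing glibenclamide internal standard; supernatant by LC–MS/MS; T1/2 and CLint derived.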

[29] = Terminal half life in Sprague-Dawley rat at 1 mg/kg, iv by LC-MS/MS analysis; format: ADME, organism-based; conditions: in vivo, read-out: beta t1/2 (converted)
Summary of the method: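 Male SD rats (199-214 g), three per route, single dose 1 mg/kg iv or 10 mg/kg po. Jugular blood (~200 μL) into heparinized tubes at set times; plasma by centrifugation, protein precipitation with acetonitrile containing verapamil and glibenclamide; drug measured by LC-MS/MS.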

[30] = AUC (0 to t) in Sprague-Dawley rat at 10 mg/kg, po by LC-MS/MS analysis; format: ADME, organism-based; conditions: in vivo

Protein deacetylase HDAC6 (Homo sapiens), sequence (Q9UBN7 whole entry): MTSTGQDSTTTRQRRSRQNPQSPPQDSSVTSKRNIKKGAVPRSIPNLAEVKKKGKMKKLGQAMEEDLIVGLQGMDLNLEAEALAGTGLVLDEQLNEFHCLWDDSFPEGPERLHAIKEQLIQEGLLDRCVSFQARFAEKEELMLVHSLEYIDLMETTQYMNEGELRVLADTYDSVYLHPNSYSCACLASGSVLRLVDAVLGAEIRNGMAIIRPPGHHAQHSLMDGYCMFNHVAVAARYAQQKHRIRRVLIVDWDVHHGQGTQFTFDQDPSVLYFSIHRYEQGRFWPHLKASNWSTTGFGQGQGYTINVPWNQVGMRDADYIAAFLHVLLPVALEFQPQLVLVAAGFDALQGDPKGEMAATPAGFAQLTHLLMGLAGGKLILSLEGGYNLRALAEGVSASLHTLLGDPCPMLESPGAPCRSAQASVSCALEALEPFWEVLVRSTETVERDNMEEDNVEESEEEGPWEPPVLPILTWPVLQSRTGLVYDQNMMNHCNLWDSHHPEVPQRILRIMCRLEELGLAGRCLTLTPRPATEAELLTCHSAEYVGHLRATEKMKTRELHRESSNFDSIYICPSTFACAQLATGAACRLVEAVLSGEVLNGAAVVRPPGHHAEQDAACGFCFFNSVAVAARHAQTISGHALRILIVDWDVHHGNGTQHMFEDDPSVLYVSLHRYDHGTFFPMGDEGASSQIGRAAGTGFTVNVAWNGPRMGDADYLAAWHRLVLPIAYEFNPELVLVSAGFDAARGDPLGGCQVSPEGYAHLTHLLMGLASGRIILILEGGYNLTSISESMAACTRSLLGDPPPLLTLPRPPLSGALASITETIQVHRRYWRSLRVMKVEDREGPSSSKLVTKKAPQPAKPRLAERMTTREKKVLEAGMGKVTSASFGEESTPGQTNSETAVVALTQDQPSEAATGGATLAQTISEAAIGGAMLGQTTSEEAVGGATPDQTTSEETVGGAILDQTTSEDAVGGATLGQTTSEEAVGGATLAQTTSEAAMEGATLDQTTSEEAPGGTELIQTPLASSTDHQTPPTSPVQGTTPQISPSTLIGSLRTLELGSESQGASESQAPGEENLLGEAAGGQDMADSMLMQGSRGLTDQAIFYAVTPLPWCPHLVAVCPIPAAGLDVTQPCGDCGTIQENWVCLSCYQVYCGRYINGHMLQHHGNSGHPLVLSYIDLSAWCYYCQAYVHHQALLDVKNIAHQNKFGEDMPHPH
Histone deacetylase 4 (Homo sapiens), sequence (P56524 whole entry): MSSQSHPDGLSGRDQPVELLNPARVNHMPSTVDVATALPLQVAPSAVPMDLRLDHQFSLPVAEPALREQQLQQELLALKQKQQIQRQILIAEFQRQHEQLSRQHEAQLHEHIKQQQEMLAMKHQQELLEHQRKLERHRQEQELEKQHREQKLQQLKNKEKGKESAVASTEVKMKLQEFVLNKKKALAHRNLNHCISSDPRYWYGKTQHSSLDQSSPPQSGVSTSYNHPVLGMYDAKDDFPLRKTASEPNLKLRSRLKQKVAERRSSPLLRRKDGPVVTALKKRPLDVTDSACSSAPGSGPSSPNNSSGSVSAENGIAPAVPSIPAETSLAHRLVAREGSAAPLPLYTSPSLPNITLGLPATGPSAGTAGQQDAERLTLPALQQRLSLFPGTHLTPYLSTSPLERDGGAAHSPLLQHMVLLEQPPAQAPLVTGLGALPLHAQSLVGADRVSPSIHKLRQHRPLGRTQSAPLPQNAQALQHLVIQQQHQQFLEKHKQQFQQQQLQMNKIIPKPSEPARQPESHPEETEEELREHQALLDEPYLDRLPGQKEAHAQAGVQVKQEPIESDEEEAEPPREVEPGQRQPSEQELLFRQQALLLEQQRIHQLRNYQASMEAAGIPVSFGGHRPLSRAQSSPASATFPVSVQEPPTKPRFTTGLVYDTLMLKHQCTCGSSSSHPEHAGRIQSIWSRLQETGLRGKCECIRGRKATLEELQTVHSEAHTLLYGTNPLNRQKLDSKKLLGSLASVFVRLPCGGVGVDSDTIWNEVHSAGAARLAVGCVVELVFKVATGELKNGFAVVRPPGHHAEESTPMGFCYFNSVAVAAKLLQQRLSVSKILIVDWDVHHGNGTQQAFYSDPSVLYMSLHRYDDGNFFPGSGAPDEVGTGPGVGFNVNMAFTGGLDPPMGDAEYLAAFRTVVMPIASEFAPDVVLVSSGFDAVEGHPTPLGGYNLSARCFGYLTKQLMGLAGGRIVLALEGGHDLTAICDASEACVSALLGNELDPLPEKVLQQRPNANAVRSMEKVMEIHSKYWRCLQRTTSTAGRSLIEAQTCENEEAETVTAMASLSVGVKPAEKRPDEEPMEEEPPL
Histone deacetylase 7 (Homo sapiens), sequence (Q8WUI4 whole entry): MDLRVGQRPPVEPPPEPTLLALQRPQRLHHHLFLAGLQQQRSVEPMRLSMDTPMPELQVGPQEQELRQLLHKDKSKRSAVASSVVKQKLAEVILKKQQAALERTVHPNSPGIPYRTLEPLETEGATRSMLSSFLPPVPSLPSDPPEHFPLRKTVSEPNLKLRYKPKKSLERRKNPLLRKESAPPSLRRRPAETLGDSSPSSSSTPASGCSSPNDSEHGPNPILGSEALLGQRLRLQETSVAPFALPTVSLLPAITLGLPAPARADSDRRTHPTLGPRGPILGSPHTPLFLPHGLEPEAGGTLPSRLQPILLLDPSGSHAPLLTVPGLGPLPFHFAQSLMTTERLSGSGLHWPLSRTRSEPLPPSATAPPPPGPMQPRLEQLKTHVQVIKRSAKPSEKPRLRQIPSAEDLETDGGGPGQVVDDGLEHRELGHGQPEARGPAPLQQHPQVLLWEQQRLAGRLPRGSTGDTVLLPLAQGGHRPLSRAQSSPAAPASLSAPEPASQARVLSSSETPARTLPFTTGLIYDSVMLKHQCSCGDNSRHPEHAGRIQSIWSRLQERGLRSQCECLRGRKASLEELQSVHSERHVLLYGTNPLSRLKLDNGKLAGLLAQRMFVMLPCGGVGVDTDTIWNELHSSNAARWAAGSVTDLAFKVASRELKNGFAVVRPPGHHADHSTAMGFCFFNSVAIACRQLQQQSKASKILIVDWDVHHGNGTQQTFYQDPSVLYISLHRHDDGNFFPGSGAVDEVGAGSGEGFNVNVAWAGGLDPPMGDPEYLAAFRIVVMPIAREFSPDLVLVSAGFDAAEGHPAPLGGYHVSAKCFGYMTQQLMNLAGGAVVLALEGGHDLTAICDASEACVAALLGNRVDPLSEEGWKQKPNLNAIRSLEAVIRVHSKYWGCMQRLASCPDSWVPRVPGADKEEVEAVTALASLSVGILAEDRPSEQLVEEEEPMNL
Histone deacetylase 8, sequence (Q9BY41 whole entry, canonical isoform): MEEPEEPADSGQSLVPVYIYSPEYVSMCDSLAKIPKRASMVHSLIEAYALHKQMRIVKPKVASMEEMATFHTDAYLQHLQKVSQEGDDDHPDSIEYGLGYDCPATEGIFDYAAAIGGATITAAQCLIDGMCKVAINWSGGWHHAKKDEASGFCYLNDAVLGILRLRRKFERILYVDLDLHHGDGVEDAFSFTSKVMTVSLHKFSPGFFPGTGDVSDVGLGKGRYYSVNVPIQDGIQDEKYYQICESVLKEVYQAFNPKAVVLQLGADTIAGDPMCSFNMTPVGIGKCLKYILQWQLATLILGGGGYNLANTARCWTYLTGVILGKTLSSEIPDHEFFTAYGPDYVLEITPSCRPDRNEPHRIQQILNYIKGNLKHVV

**Q.** Which IC50 [1] does the source give for `Nc1cc(F)ccc1NC(=O)c1ccc(CNC(=O)/C=C2\NC(=O)c3ccccc32)cc1` here?
**A.** The IC50 was 1.08 µM.

**Q.** What about the inhibition [2] of the same compound?
**A.** Its inhibition is “inactive”.

**Q.** And the inhibition [3]?
**A.** The inhibition was “inactive”.

**Q.** What about the inhibition [4] of the same compound?
**A.** The inhibition was “inactive”.

**Q.** What about the IC50 [5] of the same compound?
**A.** The IC50 was 14.6 µM.

**Q.** What about the “Ratio IC50” value [6] of the same compound?
**A.** The value was 5.

**Q.** What about the inhibition of growth at 10 µM [7] of the same compound?
**A.** The inhibition of growth at 10 µM was 84%.

**Q.** What about the inhibition of growth at 10 µM [8] of the same compound?
**A.** Its inhibition of growth at 10 µM is 63%.

**Q.** What about the inhibition of growth at 10 µM [9] of the same compound?
**A.** The inhibition of growth at 10 µM was 59.8%.

**Q.** And the inhibition of growth at 10 µM [10]?
**A.** Its inhibition of growth at 10 µM is 57.6%.

**Q.** And the inhibition of growth at 10 µM [11]?
**A.** The inhibition of growth at 10 µM was 12.2%.

**Q.** And the inhibition of growth at 10 µM [12]?
**A.** Its inhibition of growth at 10 µM is 26.5%.

**Q.** And the inhibition of growth at 10 µM [13]?
**A.** The inhibition of growth at 10 µM was 26.8%.

**Q.** And the inhibition of growth at 10 µM [14]?
**A.** The inhibition of growth at 10 µM was 70.7%.

**Q.** What about the inhibition of growth at 10 µM [15] of the same compound?
**A.** Its inhibition of growth at 10 µM is 27.8%.

**Q.** What about the inhibition of growth at 10 µM [16] of the same compound?
**A.** The inhibition of growth at 10 µM was 20.4%.

**Q.** And the inhibition of growth at 10 µM [17]?
**A.** Its inhibition of growth at 10 µM is 26.9%.

**Q.** What about the inhibition of growth at 10 µM [18] of the same compound?
**A.** Its inhibition of growth at 10 µM is 40.1%.

**Q.** What about the inhibition of growth at 10 µM [19] of the same compound?
**A.** The inhibition of growth at 10 µM was 39.4%.

**Q.** And the inhibition of growth at 10 µM [20]?
**A.** Its inhibition of growth at 10 µM is 47.1%.

**Q.** What about the inhibition of growth at 10 µM [21] of the same compound?
**A.** The inhibition of growth at 10 µM was 7.02%.

**Q.** What about the inhibition of growth at 10 µM [22] of the same compound?
**A.** The inhibition of growth at 10 µM was 16.2%.

**Q.** And the inhibition of growth at 10 µM [23]?
**A.** Its inhibition of growth at 10 µM is 44.8%.

**Q.** And the inhibition of growth at 10 µM [24]?
**A.** Its inhibition of growth at 10 µM is 15.7%.

**Q.** And the inhibition of growth at 10 µM [25]?
**A.** Its inhibition of growth at 10 µM is 29.4%.

**Q.** What about the inhibition of growth at 10 µM [26] of the same compound?
**A.** Its inhibition of growth at 10 µM is 28.8%.

**Q.** What about the inhibition of growth at 10 µM [27] of the same compound?
**A.** Its inhibition of growth at 10 µM is 9.71%.

**Q.** What about the microsomal CLint at 1 µM [28] of the same compound?
**A.** The microsomal CLint at 1 µM was 6.92 µL/min/mg.

**Q.** And the half-life [29]?
**A.** Its half-life is 23.4 min.

**Q.** What about the AUC(0-t) [30] of the same compound?
**A.** Its AUC(0-t) is 1710 ng·h/mL.
